Reference: ChEMBL document CHEMBL4266056, “Discovery and Pharmacology of a Novel Somatostatin Subtype 5 (SSTR5) Antagonist: Synergy with DPP-4 Inhibition” (ACS Med Chem Lett, 2018)
Activity calls are given as the source filed them. No cut-off for these calls is given here.

Columns and labels:
[1] = Fraction unbound in rat plasma at 0.1 uM using [3H]-labeled compound; type: ADME, cell-free
[2] = Fraction unbound in rhesus monkey plasma at 0.1 uM using [3H]-labeled compound; type: ADME, cell-free, Macaca mulatta
[3] = system: Mus musculus; assay: Antidiabetic activity in HFD fed C57BL/6N mouse assessed as decrease in blood glucose AUC at 1 mg/kg administered as single oral dose pretreated for 60 mins followed by glucose challenge measured after 120 mins by OGTT; type: functional; parameters: scale not given: the % may be the effect or the level left
Outline: (§1)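 Oral dose titration (0.03-3 mg/kg) in HFD-fed mice, n=8. Dosing was followed by an oral glucose tolerance test. Net blood glucose AUC was expressed as % reduction versus vehicle, with P values versus vehicle.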

[4] = molecular target: Voltage-gated inwardly rectifying potassium channel KCNH2 (Homo sapiens, UniProt Q12809); assay: Inhibition of MK-499 binding to human ERG
[5] = molecular target: Somatostatin receptor type 4 (Homo sapiens, UniProt P31391); assay: Antagonist activity at human SSTR4 expressed in CHO-K1 cell membranes; type: functional, cell-based
Outline: (§2)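 Counter-screen by filtration membrane binding: competitive displacement of radiolabeled SST-28 from cell membranes expressing human SSTR1, SSTR2, SSTR3 or SSTR4. The IC50 is the mean of at least duplicate experiments within a maximal threefold range.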

[6] = molecular target: Cytochrome P450 3A4 (Homo sapiens, UniProt P08684); assay: Inhibition of human CYP3A4; type: ADME
[7] = system: Mus musculus; assay: Antidiabetic activity in HFD fed C57BL/6N mouse assessed as decrease in blood glucose AUC at 3 mg/kg administered as single oral dose pretreated for 60 mins followed by glucose challenge measured after 120 mins by OGTT; type: functional; parameters: scale not given: the % may be the effect or the level left; outline: as §1
[8] = Aqueous solubility of the compound in neutral solution; type: physicochemical
[9] = system: Mus musculus; assay: Antidiabetic activity in HFD fed C57BL/6N mouse assessed as decrease in blood glucose AUC at 0.1 mg/kg administered as single oral dose pretreated for 60 mins followed by glucose challenge measured after 120 mins by OGTT; type: functional; parameters: scale not given: the % may be the effect or the level left; outline: as §1
[10] = Clearance in rat at 1 mg/kg, iv or 2 mg/kg, po; type: ADME, organism-based; details: in vivo
Outline: (§3)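 Rat pharmacokinetics after separate intravenous (1 mg/kg) and oral (2 mg/kg) dosing. Clearance is reported in mL/kg/min and half-life in hours. Oral bioavailability is given as F (%).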

[11] = system: Pancreatic islet; assay: Induction of SST-14 secretion in human pancreatic islets in presence of glucose by ELISA; type: functional, cell-based
Outline: (§4)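 In the same human islet incubations, SST-14 and glucagon secretion were monitored alongside insulin.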

[12] = Drug uptake in C57BL/6N mouse whole blood at 1 mg/kg, po measured at 3 hrs; type: ADME, organism-based; details: read-out: Drug uptake
Outline: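 Whole-blood compound exposure was measured 3 h after oral dosing (0.03-3 mg/kg) in HFD mice run through the OGTT dose titration. Unbound levels were derived using the plasma free fraction.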

[13] = molecular target: Sodium channel protein type 5 subunit alpha (Homo sapiens, UniProt Q14524); assay: Inhibition of Nav1.5 (unknown origin)
[14] = molecular target: Voltage-dependent L-type calcium channel subunit alpha-1C (Homo sapiens, UniProt Q13936); assay: Inhibition of Cav1.2 (unknown origin)
[15] = molecular target: Potassium voltage-gated channel subfamily E member 1 (Homo sapiens, UniProt P15382); assay: Inhibition of IKs (unknown origin)
[16] = Volume of distribution in rat at 1 mg/kg, iv or 2 mg/kg, po; type: ADME, organism-based; details: in vivo
[17] = system: Mus musculus; assay: Antidiabetic activity in HFD fed C57BL/6N mouse assessed as increase in circulating active GLP-1 levels at 10 mg/kg, po pretreated for 60 mins measured 5 mins post glucose challenge by OGTT; type: functional, organism-based
Outline: (§5)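 The SSTR5 antagonist was given orally at 10 mg/kg, alone or combined with des-fluoro sitagliptin at 10 mg/kg, ahead of an oral glucose challenge. Blood was sampled 5 min after glucose for circulating total GLP-1, active GLP-1[7-36] amide and plasma insulin.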

[18] = system: Pancreatic islet; assay: Induction of glucagon secretion in human pancreatic islets in presence of glucose by ELISA; type: functional, cell-based; outline: as §4
[19] = Solubility of the compound in 10% tween formulation; type: physicochemical
[20] = system: Mus musculus; assay: Antidiabetic activity in HFD fed C57BL/6N mouse assessed as decrease in blood glucose AUC at 0.03 mg/kg administered as single oral dose pretreated for 60 mins followed by glucose challenge measured after 120 mins by OGTT; type: functional; parameters: scale not given: the % may be the effect or the level left; outline: as §1
[21] = molecular target: Cytochrome P450 2D6 (Homo sapiens, UniProt P10635); assay: Inhibition of human CYP2D6; type: ADME
[22] = Clearance in rhesus monkey at […], iv or 1 mg/kg, po; type: ADME, organism-based, Macaca mulatta; details: in vivo
[23] = Clearance in dog at […], iv or 1 mg/kg, po; type: ADME, organism-based, Canis lupus familiaris; details: in vivo
[24] = molecular target: Somatostatin receptor type 2 (Homo sapiens, UniProt P30874); assay: Antagonist activity at human SSTR2 expressed in CHO-K1 cell membranes; type: functional, cell-based; outline: as §2
[25] = system: Mus musculus; assay: Antidiabetic activity in HFD fed SSTR5 knock-out C57BL/6N mouse assessed as decrease in blood glucose AUC at 0.03 to 3 mg/kg administered as single oral dose pretreated for 60 mins followed by glucose challenge measured after 120 mins by OGTT; type: functional, organism-based
[26] = Unbound plasma concentration in C57BL/6N mouse plasma at 3 mg/kg, po measured at 3 hrs; type: ADME, organism-based; details: in vivo
[27] = system: Pancreatic islet; assay: Induction of glucose-dependent insulin secretion in human pancreatic islets at 0.5 to 5 uM preincubated for 30 mins with 2 mM glucose followed by compound addition measured after 60 mins by ELISA; type: functional, cell-based
Outline: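 Isolated pancreatic islets from non-diabetic human donors were incubated with compound at 0.5 or 5 µM in 2 mM (G2) or 16 mM (G16) glucose. Insulin secretion was measured against a DMSO control, with P<0.05 significance.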

[28] = system: Mus musculus; assay: Antidiabetic activity in HFD fed C57BL/6N mouse assessed as increase in circulating active GLP-1 levels at 10 mg/kg, po cotreated with DPP4 inhibitor des-fluoro sitagliptin pretreated with compound for 60 mins followed by glucose challenge measured after 120 mins by OGTT; type: functional, organism-based
[29] = system: Mus musculus; assay: Antidiabetic activity in HFD fed C57BL/6N mouse assessed as increase in circulating total GLP-1 levels at 10 mg/kg, po pretreated for 60 mins measured 5 mins post glucose challenge by OGTT; type: functional, organism-based; outline: as §5
[30] = Volume of distribution in dog at […], iv or 1 mg/kg, po; type: ADME, organism-based, Canis lupus familiaris; details: in vivo
[31] = Unbound plasma concentration in C57BL/6N mouse plasma at 1 mg/kg, po measured at 3 hrs; type: ADME, organism-based; details: in vivo
[32] = system: Mus musculus; assay: Antidiabetic activity in HFD fed C57BL/6N mouse assessed as increase in plasma insulin levels at 10 mg/kg, po pretreated for 60 mins measured 5 mins post glucose challenge by OGTT; type: functional, organism-based; outline: as §5
[33] = Oral bioavailability in rat at 2 mg/kg; type: ADME, organism-based; details: in vivo; outline: as §3
[34] = Oral bioavailability in dog at 1 mg/kg; type: ADME, organism-based, Canis lupus familiaris; details: in vivo
[35] = system: Pancreatic islet; assay: Induction of glucose-dependent insulin secretion in human pancreatic islets at 0.5 and 5 uM preincubated for 30 mins with glucose followed by compound addition measured after 60 mins by ELISA
[36] = molecular target: Somatostatin receptor type 1 (Homo sapiens, UniProt P30872); assay: Antagonist activity at human SSTR1 expressed in CHO-K1 cell membranes; type: functional, cell-based; outline: as §2
Chain of Somatostatin receptor type 1 (P30872 whole entry): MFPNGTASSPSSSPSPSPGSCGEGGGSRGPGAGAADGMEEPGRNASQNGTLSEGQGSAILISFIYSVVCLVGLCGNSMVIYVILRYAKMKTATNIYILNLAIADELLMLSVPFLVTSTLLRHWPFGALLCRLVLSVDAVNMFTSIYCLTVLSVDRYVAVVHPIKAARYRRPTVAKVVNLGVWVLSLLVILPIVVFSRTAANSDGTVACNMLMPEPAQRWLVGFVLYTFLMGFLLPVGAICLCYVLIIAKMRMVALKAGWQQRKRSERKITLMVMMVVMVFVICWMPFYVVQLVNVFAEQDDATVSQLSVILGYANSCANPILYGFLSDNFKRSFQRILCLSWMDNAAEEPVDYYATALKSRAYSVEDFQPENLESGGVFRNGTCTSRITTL

Chain of Somatostatin receptor type 4 (P31391 whole entry): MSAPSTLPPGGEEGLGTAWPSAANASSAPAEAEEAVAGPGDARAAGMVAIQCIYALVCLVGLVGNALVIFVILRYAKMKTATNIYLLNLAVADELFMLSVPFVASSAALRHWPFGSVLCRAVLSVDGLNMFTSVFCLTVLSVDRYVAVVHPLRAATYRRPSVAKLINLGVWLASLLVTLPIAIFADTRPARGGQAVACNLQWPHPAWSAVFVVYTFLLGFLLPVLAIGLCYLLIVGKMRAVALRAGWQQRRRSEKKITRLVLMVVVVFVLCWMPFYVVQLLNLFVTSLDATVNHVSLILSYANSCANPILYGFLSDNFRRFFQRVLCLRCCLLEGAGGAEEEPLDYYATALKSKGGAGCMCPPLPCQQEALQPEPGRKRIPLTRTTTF
Chain of Cytochrome P450 2D6 (P10635 whole entry): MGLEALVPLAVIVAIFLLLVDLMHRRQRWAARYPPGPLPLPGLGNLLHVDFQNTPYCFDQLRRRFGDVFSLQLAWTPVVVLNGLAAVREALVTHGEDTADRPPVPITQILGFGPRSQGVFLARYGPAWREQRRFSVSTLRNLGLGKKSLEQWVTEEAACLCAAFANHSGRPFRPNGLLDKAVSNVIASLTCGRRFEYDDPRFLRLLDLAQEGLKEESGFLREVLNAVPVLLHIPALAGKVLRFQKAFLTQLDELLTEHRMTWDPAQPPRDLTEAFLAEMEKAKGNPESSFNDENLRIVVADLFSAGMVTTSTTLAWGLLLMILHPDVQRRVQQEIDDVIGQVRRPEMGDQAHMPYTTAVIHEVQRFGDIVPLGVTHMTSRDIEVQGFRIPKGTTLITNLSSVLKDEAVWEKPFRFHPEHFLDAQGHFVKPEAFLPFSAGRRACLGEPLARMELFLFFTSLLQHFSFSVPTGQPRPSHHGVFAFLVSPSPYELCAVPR
Chain of Voltage-gated inwardly rectifying potassium channel KCNH2 (Q12809 whole entry): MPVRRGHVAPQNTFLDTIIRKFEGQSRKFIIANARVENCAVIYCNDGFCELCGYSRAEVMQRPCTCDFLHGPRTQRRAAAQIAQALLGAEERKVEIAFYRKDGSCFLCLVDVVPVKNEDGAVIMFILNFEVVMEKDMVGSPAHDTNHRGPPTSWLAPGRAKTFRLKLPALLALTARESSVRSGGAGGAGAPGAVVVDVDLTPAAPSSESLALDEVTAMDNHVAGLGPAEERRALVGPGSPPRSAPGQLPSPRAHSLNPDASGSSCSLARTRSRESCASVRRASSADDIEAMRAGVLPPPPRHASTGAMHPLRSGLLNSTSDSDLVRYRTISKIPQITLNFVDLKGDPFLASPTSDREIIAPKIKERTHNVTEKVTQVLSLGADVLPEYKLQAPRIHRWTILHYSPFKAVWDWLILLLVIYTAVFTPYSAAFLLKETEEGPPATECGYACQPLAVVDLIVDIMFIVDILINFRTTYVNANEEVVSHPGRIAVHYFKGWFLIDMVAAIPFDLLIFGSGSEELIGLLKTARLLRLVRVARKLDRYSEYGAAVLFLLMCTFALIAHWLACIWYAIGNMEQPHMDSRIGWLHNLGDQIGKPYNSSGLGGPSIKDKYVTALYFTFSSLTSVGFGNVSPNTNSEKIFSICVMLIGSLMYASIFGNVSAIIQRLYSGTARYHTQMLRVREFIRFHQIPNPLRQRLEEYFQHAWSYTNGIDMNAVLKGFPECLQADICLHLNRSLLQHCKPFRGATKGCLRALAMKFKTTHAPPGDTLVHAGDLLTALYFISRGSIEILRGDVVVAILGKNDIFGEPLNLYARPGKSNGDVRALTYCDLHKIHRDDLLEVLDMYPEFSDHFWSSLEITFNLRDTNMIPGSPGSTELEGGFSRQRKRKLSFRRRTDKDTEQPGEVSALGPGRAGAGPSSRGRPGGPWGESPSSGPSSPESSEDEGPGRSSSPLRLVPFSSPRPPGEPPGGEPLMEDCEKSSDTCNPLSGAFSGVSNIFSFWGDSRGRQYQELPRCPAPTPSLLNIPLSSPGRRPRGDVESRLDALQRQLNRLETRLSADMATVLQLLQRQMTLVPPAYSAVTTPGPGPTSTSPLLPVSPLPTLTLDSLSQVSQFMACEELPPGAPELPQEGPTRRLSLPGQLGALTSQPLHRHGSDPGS
Chain of Voltage-dependent L-type calcium channel subunit alpha-1C (Q13936 whole entry): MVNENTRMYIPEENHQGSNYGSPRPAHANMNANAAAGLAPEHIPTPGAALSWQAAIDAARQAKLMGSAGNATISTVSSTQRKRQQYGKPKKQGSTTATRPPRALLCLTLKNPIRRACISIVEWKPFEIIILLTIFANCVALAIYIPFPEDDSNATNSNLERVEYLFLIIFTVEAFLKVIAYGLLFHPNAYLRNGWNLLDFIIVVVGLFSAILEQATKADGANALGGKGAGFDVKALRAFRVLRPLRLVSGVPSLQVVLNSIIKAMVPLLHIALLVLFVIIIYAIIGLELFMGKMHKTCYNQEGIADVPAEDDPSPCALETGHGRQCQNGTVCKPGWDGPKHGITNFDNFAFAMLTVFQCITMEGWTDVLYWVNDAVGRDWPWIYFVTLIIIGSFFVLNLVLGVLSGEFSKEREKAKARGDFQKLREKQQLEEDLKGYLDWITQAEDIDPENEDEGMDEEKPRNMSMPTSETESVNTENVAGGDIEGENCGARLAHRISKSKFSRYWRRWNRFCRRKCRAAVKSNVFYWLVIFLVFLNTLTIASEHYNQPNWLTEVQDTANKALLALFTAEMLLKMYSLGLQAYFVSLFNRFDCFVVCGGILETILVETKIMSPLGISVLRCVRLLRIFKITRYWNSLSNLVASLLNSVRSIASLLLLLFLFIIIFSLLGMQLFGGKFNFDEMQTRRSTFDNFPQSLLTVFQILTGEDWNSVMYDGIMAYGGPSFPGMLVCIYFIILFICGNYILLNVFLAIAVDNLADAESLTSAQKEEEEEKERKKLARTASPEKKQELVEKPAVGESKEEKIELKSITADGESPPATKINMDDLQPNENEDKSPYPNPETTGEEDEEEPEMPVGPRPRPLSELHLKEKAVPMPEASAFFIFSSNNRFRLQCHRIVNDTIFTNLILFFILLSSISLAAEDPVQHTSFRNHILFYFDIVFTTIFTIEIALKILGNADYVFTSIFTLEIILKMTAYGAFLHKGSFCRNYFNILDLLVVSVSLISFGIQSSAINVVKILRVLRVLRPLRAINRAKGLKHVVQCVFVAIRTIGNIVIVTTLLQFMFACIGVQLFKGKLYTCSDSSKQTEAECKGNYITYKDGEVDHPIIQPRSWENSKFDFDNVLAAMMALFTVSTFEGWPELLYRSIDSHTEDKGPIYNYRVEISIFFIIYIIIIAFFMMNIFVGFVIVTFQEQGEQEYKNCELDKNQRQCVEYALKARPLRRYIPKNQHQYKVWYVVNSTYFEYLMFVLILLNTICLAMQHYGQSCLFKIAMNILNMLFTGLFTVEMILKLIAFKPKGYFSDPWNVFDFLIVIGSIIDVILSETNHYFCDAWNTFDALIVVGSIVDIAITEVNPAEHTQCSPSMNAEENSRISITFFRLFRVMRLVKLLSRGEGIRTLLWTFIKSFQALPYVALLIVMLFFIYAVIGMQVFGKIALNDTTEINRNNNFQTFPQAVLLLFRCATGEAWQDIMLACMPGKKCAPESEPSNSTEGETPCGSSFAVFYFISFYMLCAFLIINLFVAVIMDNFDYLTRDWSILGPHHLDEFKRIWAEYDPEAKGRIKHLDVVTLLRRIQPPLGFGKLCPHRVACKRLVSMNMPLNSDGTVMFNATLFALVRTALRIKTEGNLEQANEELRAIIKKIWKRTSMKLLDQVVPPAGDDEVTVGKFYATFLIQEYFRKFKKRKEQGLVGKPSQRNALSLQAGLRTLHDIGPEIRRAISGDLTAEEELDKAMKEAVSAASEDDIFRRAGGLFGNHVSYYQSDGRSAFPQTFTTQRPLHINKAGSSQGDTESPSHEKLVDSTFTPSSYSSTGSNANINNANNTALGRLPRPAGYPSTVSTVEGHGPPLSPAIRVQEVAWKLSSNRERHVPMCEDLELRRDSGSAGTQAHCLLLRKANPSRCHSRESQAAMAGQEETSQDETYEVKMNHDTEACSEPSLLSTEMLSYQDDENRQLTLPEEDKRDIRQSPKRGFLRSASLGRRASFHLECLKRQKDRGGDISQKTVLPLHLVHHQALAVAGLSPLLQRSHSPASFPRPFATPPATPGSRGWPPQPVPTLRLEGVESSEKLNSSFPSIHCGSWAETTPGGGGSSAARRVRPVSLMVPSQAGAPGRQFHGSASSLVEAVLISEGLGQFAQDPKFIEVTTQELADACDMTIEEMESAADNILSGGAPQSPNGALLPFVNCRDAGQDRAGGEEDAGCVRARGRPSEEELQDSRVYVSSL

CCOc1cc(CN2CCC3(CC2)CC(=O)N(c2ccc(C(=O)O)cc2)C3)cc(OCC)c1-c1ccc(F)cc1.O=C(O)C(F)(F)F
Fu [1]: 5.7% | Fu [2]: 5.4% | Activity [3]: 74% | IC50 [4]: 45 µM | IC50 [5]: > 10 µM | IC50 [6]: > 50 µM | Activity [7]: 84 - 94% | solubility [8]: 300 µg/mL | Activity [9]: 58% | clearance [10]: 15.2 mL/min/kg | Activity [11]: inactive | concentration at 3 h [12]: 131 nM | IC50 [13]: > 15 µM | IC50 [14]: > 15 µM | IC50 [15]: > 15 µM | Vd [16]: 2.38 L/kg | Activity [17]: Active | Activity [18]: inactive | solubility [19]: 5300 µg/mL | Activity [20]: 23% | IC50 [21]: > 50 µM | clearance [22]: 11.8 mL/min/kg | clearance [23]: 2.2 mL/min/kg | IC50 [24]: > 10 µM | Activity [25]: inactive | Cp(f) [26]: 16.1 nM | Activity [27]: inactive | Activity [28]: Active | Activity [29]: Active | Vd [30]: 2.82 L/kg | Cp(f) [31]: 6 nM | Activity [32]: Active | bioavailability [33]: 41% | bioavailability [34]: 72% | Activity [35]: Active | IC50 [36]: > 10 µM
